Experimental data as given in ChEMBL document CHEMBL3272107, “Design of potent antagonists of the vasopressor response to arginine-vasopressin” (J Med Chem, 1978).
*1 amine or outer side, *2 acyl side, *3 side chain or, on linkers, in order; H or OH if unused. Where a SMILES comes first, the peptide text is derived from it. Bridges are numbered along the chain shown (N, C = ends). X1 = CC(C)(CC(=O)[*:1])S[*:2]

Assays:
Rattus norvegicus [1] = assay: Vasopressor activity in iv dosed phenoxybenzamine treated rat; format: functional
Outline: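 Rats pretreated with phenoxybenzamine, under urethane anesthesia, analogue given intravenously; vasopressor (blood pressure) response measured, antagonism expressed as pA2 by Schild method, pA2 calculated per assay group and reported as mean ± SE with number of assays.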

Rattus norvegicus [2] = assay: Antidiuretic activity in iv dosed rat; format: functional, Urine
Outline: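 Rats under ethanol anesthesia, analogue given intravenously; antidiuretic response measured by previously described method.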

Rattus norvegicus [3] = assay: Antivasopressor activity in iv dosed phenoxybenzamine treated rat assessed as inhibition of arginine-vasopressin-induced effect; format: functional, organism-based; conditions: read-out: pA2 (converted)
Outline: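 Rats pretreated with phenoxybenzamine and anaesthetised with urethane; pressor response to arginine-vasopressin recorded with and without intravenous analogue. pA2 derived by the Schild method, one pA2 calculated per assay group, reported as mean ± SE across groups, number of assays stated.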

Row | SMILES | Activity (Rattus norvegicus [1]) [U/mg] | Activity (Rattus norvegicus [2]) [U/mg] | Kb (Rattus norvegicus [3]) [µM]
1 | COc1ccc(C[C@@H]2NC(=O)[C@@H](N)CSSC[C@@H](C(=O)N3CCC[C@H]3C(=O)N[C@@H](CCCNC(=N)N)C(=O)NCC(N)=O)NC(=O)[C@H](CC(N)=O)NC(=O)[C@H](CCC(N)=O)NC(=O)[C@H](Cc3ccccc3)NC2=O)cc1 | 9.7 | 386 | –
2 | COc1ccc(C[C@@H]2NC(=O)[C@@H](N)CSSC[C@@H](C(=O)N3CCC[C@H]3C(=O)N[C@@H](CCCCN)C(=O)NCC(N)=O)NC(=O)[C@H](CC(N)=O)NC(=O)[C@H](CCC(N)=O)NC(=O)[C@H](Cc3ccccc3)NC2=O)cc1 | 2.4 | 79 | –
3 | CC[C@H](C)[C@@H]1NC(=O)[C@H](Cc2ccc(OC)cc2)NC(=O)[C@@H](N)CSSC[C@@H](C(=O)N2CCC[C@H]2C(=O)N[C@@H](CC(C)C)C(=O)NCC(N)=O)NC(=O)[C@H](CC(N)=O)NC(=O)[C@H](CCC(N)=O)NC1=O | – | 0.01 | –
4 | COc1ccc(C[C@@H]2NC(=O)CC(C)(C)SSC[C@@H](C(=O)N3CCC[C@H]3C(=O)N[C@@H](CCCN=C(N)N)C(=O)NCC(N)=O)NC(=O)[C@H](CC(N)=O)NC(=O)[C@H](CCC(N)=O)NC(=O)[C@H](Cc3ccccc3)NC2=O)cc1 (Y(Me)FQNCPRG-NH2; linker N-5 via X1) | – | 3.5 | 0.011
5 | CC1(C)CC(=O)N[C@@H](Cc2ccc(O)cc2)C(=O)N[C@@H](Cc2ccccc2)C(=O)N[C@@H](CCC(N)=O)C(=O)N[C@@H](CC(N)=O)C(=O)N[C@H](C(=O)N2CCC[C@H]2C(=O)N[C@@H](CCCNC(=N)N)C(=O)NCC(N)=O)CSS1 (YFQNCPRG-NH2; linker N-5 via X1) | – | 42 | –
6 | CC[C@H](C)[C@@H]1NC(=O)[C@H](Cc2ccc(O)cc2)NC(=O)CCSSC[C@@H](C(=O)N2CCC[C@H]2C(=O)N[C@@H](CC(C)C)C(=O)NCC(N)=O)NC(=O)[C@H](CC(N)=O)NC(=O)[C@H](CCC(N)=O)NC1=O [DEMOXYTOCIN] | 1.44 | 19 | –
7 | N=C(N)NCCC[C@@H](NC(=O)[C@@H]1CCCN1C(=O)[C@@H]1CSSCCC(=O)N[C@@H](Cc2ccc(O)cc2)C(=O)N[C@@H](Cc2ccccc2)C(=O)N[C@@H](CCC(N)=O)C(=O)N[C@@H](CC(N)=O)C(=O)N1)C(=O)NCC(N)=O [DESMOPRESSIN] | 346 | – | –
8 | NCCCC[C@H](NC(=O)[C@@H]1CCCN1C(=O)[C@@H]1CSSC[C@H](N)C(=O)N[C@@H](Cc2ccc(O)cc2)C(=O)N[C@@H](Cc2ccccc2)C(=O)N[C@@H](CCC(N)=O)C(=O)N[C@@H](CC(N)=O)C(=O)N1)C(=O)NCC(N)=O [LYPRESSIN] | 285 | 212 | –
9 | CC[C@H](C)[C@@H]1NC(=O)[C@H](Cc2ccc(O)cc2)NC(=O)[C@@H](N)CSSC[C@@H](C(=O)N2CCC[C@H]2C(=O)N[C@@H](CC(C)C)C(=O)NCC(N)=O)NC(=O)[C@H](CC(N)=O)NC(=O)[C@H](CCC(N)=O)NC1=O [OXYTOCIN] | – | 4 | –
10 | N=C(N)NCCC[C@H](NC(=O)[C@@H]1CCCN1C(=O)[C@@H]1CSSC[C@H](N)C(=O)N[C@@H](Cc2ccc(O)cc2)C(=O)N[C@@H](Cc2ccccc2)C(=O)N[C@@H](CCC(N)=O)C(=O)N[C@@H](CC(N)=O)C(=O)N1)C(=O)NCC(N)=O [VASOPRESSIN] | – | 323 | –
